Hits are enriched below; roughly 9.4% of the tested compounds scored in any of these assays.
SKKanGAS inh – S. pyogenes SKKanGAS growth inhibitors in kanamycin, primary screen, streptokinase expression inhibitor project, SKKanGAS strain, BacTiter-Glo luminescence. inhibition, % at 7.5 µM. 1.3% of 300,000 active. 6 h;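 active means mean replicate score, as percent of positive control median, at least 50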;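 further: strain carries kanamycin resistance gene driven by streptokinase promoter and grows in 40 µg/ml kanamycin; loss of luminescence reflects streptokinase promoter inhibition or plain growth inhibition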
T cruzi inh – inhibitors of intracellular T. cruzi growth, primary screen, luminescence, NIH3T3 host cells; 1.4% of 300,000 active; T. cruzi beta-gal in NIH3T3, 90 h; inhibition, % (concentration not given with the values); AID 1885, 2009;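 active means mean inhibition across valid replicates above about 55%, limit read from the data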;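 further: signal also drops with host cell toxicity which is not excluded here; higher percent means less beta-gal luminescence so fewer parasites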
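System: mouse NIH/3T3 fibroblasts infected with β-gal-expressing T. cruzi Tulahuen C4 / Input: NIH/3T3 cells, 5,000 per well / Buffer or medium: Low-serum DMEM with 2% FBS / Probe or stimulus: 5000 reporter trypomastigotes per well / Schedule: ≥90 h infection period, 3 h prior cell attachment / Measured by: GalScreen luminescence, 60 min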
Beta apoptosis – inhibitors of cytokine-induced beta cell apoptosis, primary screen, luminescence; INS-1E cytokine-induced death, ATP luminescence, 48 h; percent of positive-control rescue, neutral wells zero; protection from apoptosis, % (concentration not given with the values); 0.8% of 300,000 active; AID 435005, 2010;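 active means Every replicate reaches about 75%, or at least half do and their mean reaches it too, limit read from the data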;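 further: higher means more ATP so stronger rescue from cytokine killing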
CSC inhib – cancer stem cell viability inhibitors, primary screen, luminescence; cancer stem cell-like cells viability; inhibition, % at 7.5 µM; 1.1% of 300,000 active; AID 2717, 2010; in the data active means inhibition above about 75%; tested in HMLE shEcad cells
Mdm2 MdmX PPI – inhibitors of human Mdm2-MdmX association, primary screen, cell-based, luminescence, split luciferase, SaOS-2, uHTS | SaOS-2 split-luciferase Mdm2/MdmX complementation | Protein Mdm4 (Homo sapiens) + E3 ubiquitin-protein ligase Mdm2 (Homo sapiens), … | inhibition, % at 8 µM | AID 485346, 2010 | 3% of 330,000 active;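 active means inhibition of at least 50% at 8 µM in the primary screen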
L major viab – Leishmania major promastigote growth inhibition, primary screen; inhibition, % at 10 µM; Leishmania major promastigotes, resazurin fluorescence viability; AID 1063, 2008; 9% of 200,000 active; in the data active means inhibition above about 50%;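 further: promastigotes grown with compound for 44 hours at 28 °C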
Mdm2-MdmX conf – Mdm2-MdmX complex disruptors, retested hits, confirmation, luminescence, single concentration | Mdm2-MdmX binding, luminescent assay | inhibition, % at 8 µM | AID 489028, 2010 | 55% of 10,000 active | shares compounds with Mdm2 MdmX PPI; in the data active means inhibition above about 40%
Full FLuc ctr – full-length luciferase signal inhibition, confirmation, counter-screen for Mdm2/MdmX interaction inhibitor project, cell-based, single concentration, SaOS-2; shares compounds with Mdm2 MdmX PPI; SaOS-2 full-length luciferase counterscreen, luminescence; inhibition, % at 8 µM; 77% of 6,200 active;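 active means mean inhibition at 8 µM reaching about 37%, which flags the compound as non-specific, limit read from the data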;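 further: p53-null SaOS-2 cells with luciferase driven by a doxycycline-inducible promoter; compound on cells about two nights before reading with doxycycline added after day one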
Each line names hits and unclear results; the compound was inactive in the other large screens (follow-up assays come after a bar, where shown).

CC1CCN(S(=O)(=O)c2ccc(NC(=O)CN3CCCC3)cc2)CC1	none (no result: L major viab)
CN(C)c1ccc(/C=C/c2nc3ccccc3s2)cc1	Mdm2 MdmX PPI 64 | Mdm2-MdmX conf inactive
CCCSc1nc2c(cnn2-c2ccc(C)cc2)c(=O)[nH]1	Mdm2 MdmX PPI 50.2 | Mdm2-MdmX conf inactive
CC[C@]1(C(=O)OC)[C@H]2C(=O)N(Cc3ccccc3)C(=O)[C@H]2[C@H]2CN(C)C(=NC)N21	none (no result: SKKanGAS inh, T cruzi inh, Beta apoptosis, CSC inhib, L major viab)
CC(C)(C)OC(=O)C[C@@H]1C/C=C\C[C@H](CC(=O)N(CCO)Cc2ccccc2)C(=O)N[C@H](Cc2ccccc2)COC1=O	none (no result: SKKanGAS inh, T cruzi inh, CSC inhib, L major viab)
CC[C@]12c3[nH]c4cc(CCC(=O)N(C)C)ccc4c3CCN1C(=O)[C@@H](CC(=O)NC/C=C(\C)CCC=C(C)C)C[C@@H]2C(=O)N1CCN(C(=O)c2ccco2)CC1	Mdm2 MdmX PPI 93 (no result: SKKanGAS inh, T cruzi inh, Beta apoptosis, CSC inhib, L major viab) | Mdm2-MdmX conf 59 | Full FLuc ctr 59
CCn1c(C)nc2cc(-c3nc4n(n3)Cc3ccccc3-4)ccc21	SKKanGAS inh 64.9, CSC inhib 92.2, Mdm2 MdmX PPI 92.3 | Mdm2-MdmX conf 99.3 | Full FLuc ctr 51.4
Cc1ccc(S(=O)(=O)c2c(C)cc(C)nc2Cl)cc1	none
CN1CCN(Cc2nc3ccccc3c(=O)n2Cc2nc(-c3ccc([N+](=O)[O-])cc3)cs2)CC1	Mdm2 MdmX PPI 95.4, L major viab 100.5 | Mdm2-MdmX conf inactive
COC(=O)[C@@H]1C[C@]2(OC(=O)c3ccccc3)C=CC(=O)C[C@@H]2N1C(=O)OCc1ccccc1	CSC inhib 75.6, Mdm2 MdmX PPI 94.1, L major viab 100.3 | Mdm2-MdmX conf 62.0 | Full FLuc ctr inactive
CCN(CC(=O)NCc1cccs1)C(=O)/C=C/c1cc(Br)ccc1OC(F)F	none (no result: SKKanGAS inh, T cruzi inh, L major viab)
Cc1nc(S(=O)(=O)N(C)c2ccccc2)c(C#N)c(C)c1Cl	Mdm2 MdmX PPI 96.2, L major viab 72.0 | Mdm2-MdmX conf 93.4 | Full FLuc ctr 57.4
Fc1ccccc1-c1nc(-c2ccc(-c3nn[nH]n3)cc2)no1	none (no result: SKKanGAS inh, T cruzi inh, CSC inhib, L major viab)
CCOC(=O)c1c(C)n(-c2ccc(C)cc2)c2ccc(OCC(O)CNCC3CCCO3)cc12 (centres undefined)	T cruzi inh 64.1, CSC inhib 118.3, Mdm2 MdmX PPI 78.0, L major viab 100.4 | Mdm2-MdmX conf 42.4 | Full FLuc ctr 61.8
CC(C)N(C)S(=O)(=O)c1ccc(NC(=O)CSC(=S)N2CCCC2)cc1	none (no result: L major viab)
COc1cccc(NC(=O)c2ccc(CN3CCN(c4ccccc4)CC3)cc2)c1	Mdm2 MdmX PPI 57 | Mdm2-MdmX conf inactive
O=C(N/N=C/c1ccncc1)NC12CC3CC(CC(C3)C1)C2	none (no result: Beta apoptosis, CSC inhib, L major viab)
CN(C)c1ccc(NC(=O)CSc2nc(C3CC3)nc3ccccc23)cc1	Mdm2 MdmX PPI 79.3 (no result: CSC inhib, L major viab) | Mdm2-MdmX conf 44.3 | Full FLuc ctr 54.2
CC1(C)Cc2c(sc(NC(=O)c3ccc(C(=O)c4ccccc4)cc3)c2C(N)=O)C(C)(C)N1	SKKanGAS inh inconclusive, Mdm2 MdmX PPI 72.8 (no result: L major viab) | Mdm2-MdmX conf 57.4 | Full FLuc ctr inactive
CCC1C(=NO)C(CC)C(c2ccccc2)NC1c1ccccc1 (centres undefined)	SKKanGAS inh 58.0, Mdm2 MdmX PPI 51.9 | Mdm2-MdmX conf inactive
Cc1ccc(S(=O)(=O)CCC(=O)NNC(=O)CN(C)S(=O)(=O)c2ccc(C)cc2)cc1	none (no result: SKKanGAS inh, T cruzi inh, L major viab)
CS(=O)(=O)NCCCNc1ccc(Cl)cc1[N+](=O)[O-]	none
Cc1ccccc1Nc1c(-c2ccc(N3CCOCC3)cc2)nc2ncccn12	none
CC(C)(C)c1cc(Cl)c(O)c(NC(=S)NC(=O)c2cccnc2)c1	SKKanGAS inh 81.6, T cruzi inh 70.2, Mdm2 MdmX PPI 57.3 | Mdm2-MdmX conf 52.6 | Full FLuc ctr inactive
CC(C)c1nc(SCC(=O)Nc2ccc(N3CCOCC3)cc2)c2ccccc2n1	Mdm2 MdmX PPI 53.0 (no result: CSC inhib) | Mdm2-MdmX conf inactive
